Test results taken from ChEMBL document CHEMBL2034823, “Synthesis and antiviral activity of certain second generation methylenecyclopropane nucleosides” (Bioorg Med Chem, 2012).

Legend:
[1] = Antiviral activity against HHV-6B infected in human Molt3 cells assessed as reduction in viral DNA after 7 days by hybridization assay; format: functional, cell-based, Human herpesvirus 6B; conditions: Human betaherpesvirus 6B, MOLT-3, 168 h
Outline: (§1)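 Compound serially diluted in medium. Uninfected HSB-2 cells were infected with HHV-6A (GS)-infected HSB-2 cells, and Molt-3 cells with HHV-6B (Z29)-infected Molt-3 cells. Incubation 7 days at 37 °C. Lysis in 4.5 M NaCl/1.2 M NaOH, then transfer to nylon membrane. Viral DNA quantified by digoxigenin-probe hybridization and EC50 calculated. Duplicate wells.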

[2] = test system: Human betaherpesvirus 5; assay: Antiviral activity against HCMV infected in human HFF cells assessed as reduction in cytopathic effect after 8 days by plaque reduction assay; format: functional, organism-based; conditions: Human betaherpesvirus 5, HFF, 192 h
Outline: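 HFF monolayers seeded 2 days ahead and infected with AD169 at about 30 plaques per well, with 1 h adsorption. Compound was then added in MEM with 2% FBS, L-glutamine, penicillin, gentamycin and pooled human gamma globulin. After 8 days, neutral red stain and plaque counts by stereomicroscope. EC50 interpolated. Duplicate wells.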

[3] = Cytotoxicity against human HSB2 cells after 7 days by Cell-Titer Glo assay; format: cell-based, CCRF-HSB-2
Outline: (§2)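 Uninfected Akata, BCBL1, HSB-2 or MOLT-3 cells incubated with compound for seven days under the matching antiviral-assay conditions. CellTiter-Glo added and luminescence read. CC50 is the concentration reducing cell number by 50%.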

[4] = Cytotoxicity against human Akata cells after 7 days by Cell-Titer Glo assay; format: cell-based; outline: as §2
[5] = test system: Human alphaherpesvirus 1; assay: Antiviral activity against HSV-1 infected in human HFF cells assessed as reduction in cytopathic effect after 3 days by crystal violet staining; format: functional, organism-based; conditions: Human alphaherpesvirus 1, HFF, 72 h
Outline: (§3)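 Compound diluted over HFF monolayers, then HSV-1 (E-377) or HSV-2 (MS) added at MOI about 0.01 PFU/cell. Held 3 days in humidified 5% CO2. Stained 4 h with 0.1% crystal violet in formalin, rinsed, dried 24 h, and absorbance read at 595 nm. EC50 is 50% CPE reduction. Duplicate wells.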

[6] = Cytotoxicity against human HFF cells after 3 to 8 days by crystal voilet staining; format: cell-based
Outline: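 Uninfected HFF cells exposed to the same concentrations as in the CPE assays (3 days for HSV, 7 for VZV, […]). Stained with crystal violet. CC50 is the concentration reducing cell number by 50%. Duplicate wells.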

[7] = Cytotoxicity against human MOLT3 cells after 7 days by Cell-Titer Glo assay; format: cell-based, MOLT-3; outline: as §2
[8] = Antiviral activity against HHV-6A infected in human HSB2 cells assessed as reduction in viral DNA after 7 days by hybridization assay; format: functional, cell-based, Human herpesvirus 6A; conditions: Human betaherpesvirus 6A, HSB2, 168 h; outline: as §1
[9] = test system: Human alphaherpesvirus 2; assay: Antiviral activity against HSV-2 infected in human HFF cells assessed as reduction in cytopathic effect after 3 days by crystal violet staining; format: functional, organism-based; conditions: Human alphaherpesvirus 2, HFF, 72 h; outline: as §3
[10] = test system: Human gammaherpesvirus 8; assay: Antiviral activity against HHV-8 infected in human BCBL1 cells assessed as reduction in viral DNA after 7 days by qPCR analysis; format: functional, organism-based; conditions: Human gammaherpesvirus 8, BCBL1, 168 h
Outline: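 BCBL1 cells kept in RPMI 1640 with 10% FBS, penicillin, gentamycin and L-glutamine. Lytic infection induced with phorbol 12-myristate 13-acetate, then cells added to triplicate compound dilutions. Incubation 7 days at 37 °C in humidified CO2. EC50 is the concentration halving viral DNA accumulation.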

[11] = Cytotoxicity against human BCBL1 cells after 7 days by Cell-Titer Glo assay; format: cell-based; outline: as §2
[12] = test system: Human gammaherpesvirus 4; assay: Antiviral activity against EBV Akata infected in human Akata cells assessed as reduction in viral DNA after 72 hrs by hybridization assay; format: functional, organism-based; conditions: human gammaherpesvirus 4, Akata
Outline: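 Akata cells kept in RPMI 1640 with 10% FBS, L-glutamine, penicillin and gentamicin. Latent infection was switched to productive by adding goat anti-human IgG, and cells were seeded into compound dilutions made in growth medium. After 72 h the DNA was denatured and blotted onto nylon membrane. Viral DNA was measured with a digoxigenin-labeled probe plus anti-hapten antibody. EC50 is the concentration halving viral DNA. Duplicate wells.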

[13] = test system: Human alphaherpesvirus 3; assay: Antiviral activity against VZV infected in human HFF cells assessed as reduction in cytopathic effect after 7 days by crystal violet staining; format: functional, organism-based; conditions: Human alphaherpesvirus 3, HFF, 168 h

Structure (SMILES)	IC50 [1]	IC50 [2]	IC50 [5]	IC50 [8]	IC50 [9]	IC50 [10]	IC50 [12]	IC50 [13]	CC50 at 168 h [3]	CC50 at 168 h [4]	CC50 [6]	CC50 at 168 h [7]	CC50 at 168 h [11]
CCCCCCOc1nc(N)nc2c1ncn2/C=C1/CC1(CO)CO	9.5 µM	3.9 µM	> 300 µM	> 20 µM	> 300 µM	> 20 µM	7.3 µM	–	> 20 µM	> 20 µM	> 200 µM	> 20 µM	> 20 µM
Nc1nc(SCc2ccccc2)c2ncn(/C=C3/CC3(CO)CO)c2n1	> 20 µM	> 50 µM	> 300 µM	88 µM	> 300 µM	> 20 µM	3.1 µM	> 60 µM	> 100 µM	> 20 µM	> 300 µM	> 20 µM	> 20 µM
Nc1nc(N2CCOCC2)c2ncn(/C=C3/CC3(CO)CO)c2n1	–	> 300 µM	> 300 µM	> 20 µM	> 300 µM	> 20 µM	> 24 µM	> 300 µM	> 20 µM	> 24 µM	> 300 µM	–	> 20 µM
CC(C)CNc1nc(N)nc2c1ncn2/C=C1/CC1(CO)CO	–	> 300 µM	> 300 µM	> 20 µM	> 300 µM	> 20 µM	> 24 µM	> 300 µM	> 20 µM	> 24 µM	> 300 µM	–	> 20 µM
Nc1nc2c(ncn2COC(CO)CO)c(=O)[nH]1 [GANCICLOVIR]	–	2.1 µM	–	–	–	–	–	–	–	–	> 300 µM	–	–
CCCCCCCCSc1nc(N)nc2c1ncn2/C=C1/CC1(CO)CO	11 µM	20 µM	> 300 µM	> 20 µM	> 300 µM	> 20 µM	> 20 µM	> 60 µM	60 µM	> 20 µM	> 300 µM	> 20 µM	> 20 µM
CC(C)Nc1nc(N)nc2c1ncn2/C=C1/CC1(CO)CO	–	160 µM	> 300 µM	> 20 µM	> 300 µM	> 20 µM	> 24 µM	> 300 µM	> 20 µM	> 24 µM	> 300 µM	–	> 20 µM
Nc1nc(NCc2ccccc2)c2ncn(/C=C3/CC3(CO)CO)c2n1	> 20 µM	> 60 µM	> 300 µM	> 20 µM	> 300 µM	–	> 24 µM	> 60 µM	> 20 µM	> 24 µM	> 300 µM	> 20 µM	19.9 µM
CCCNc1nc(N)nc2c1ncn2/C=C1/CC1(CO)CO	–	> 300 µM	> 300 µM	> 20 µM	> 300 µM	> 20 µM	> 24 µM	> 300 µM	> 20 µM	> 24 µM	> 300 µM	–	> 20 µM
Nc1nc(N2CCCC2)c2ncn(/C=C3/CC3(CO)CO)c2n1	–	> 300 µM	> 300 µM	> 20 µM	> 300 µM	> 20 µM	> 24 µM	> 300 µM	> 20 µM	> 24 µM	> 300 µM	–	> 20 µM
CN(C)c1nc(N)nc2c1ncn2/C=C1/CC1(CO)CO	–	> 300 µM	> 300 µM	> 20 µM	> 300 µM	> 20 µM	> 24 µM	180 µM	> 20 µM	> 24 µM	> 300 µM	–	> 20 µM

Further lines, with some results ahead:

IC50 [1]	IC50 [2]	IC50 [5]	IC50 [8]	IC50 [9]	IC50 [10]	IC50 [12]	IC50 [13]	Structure (SMILES)	CC50 at 168 h [3]	CC50 at 168 h [4]	CC50 [6]	CC50 at 168 h [7]	CC50 at 168 h [11]
> 20 µM	> 300 µM	> 300 µM	> 20 µM	> 300 µM	62 µM	> 24 µM	> 300 µM	CNc1nc(N)nc2c1ncn2/C=C1/CC1(CO)CO	> 20 µM	> 24 µM	265 µM	> 20 µM	67 µM
16 µM	> 300 µM	> 300 µM	> 20 µM	> 300 µM	30 µM	11 µM	> 300 µM	Nc1nc(N)c2nc[nH]c2n1 [2,6-DIAMINOPURINE]	> 20 µM	> 20 µM	> 300 µM	> 20 µM	67 µM
–	31 µM	> 300 µM	> 20 µM	> 300 µM	> 20 µM	2.3 µM	> 50 µM	CC(C)CSc1nc(N)nc2c1ncn2/C=C1/CC1(CO)CO	60 µM	> 20 µM	> 300 µM	–	> 20 µM
–	> 300 µM	> 300 µM	> 20 µM	> 300 µM	> 20 µM	> 24 µM	> 300 µM	Nc1nc(NC2CCCCC2)c2ncn(/C=C3/CC3(CO)CO)c2n1	> 20 µM	> 24 µM	> 300 µM	–	> 20 µM
–	–	2.9 µM	–	2.8 µM	–	–	–	Nc1nc2c(ncn2COCCO)c(=O)[nH]1 [ACYCLOVIR]	–	–	> 300 µM	–	–
